Source: ChEMBL document CHEMBL3351887, “'Click' assembly of glycoclusters and discovery of a trehalose analogue that retards Aβ40 aggregation and inhibits Aβ40-induced neurotoxicity” (Bioorg Med Chem Lett, 2014)

Tests used:
[1] = Neuroprotective activity in C57BL/6 mouse primary cortical neurons assessed as reduction in amyloid beta-40-induced cell death at 40 uM pre-incubated with amyloid beta-40 for 6 hrs and measured after 48 hrs by trypan blue dye exclusion assay; format: functional, Cerebral cortex neuron; design: scale not given: the % may be the effect or the level left
Outline: (§1)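 Aβ40 (40 µM) was preincubated with or without compound for 6 h at 37 °C, at molar ratios 1:1 and 2.5:1 (compound:Aβ40). It was then added to 7–9-day-old primary cortical neurons cultured from 6 pregnant C57BL/6 mice. After 48 h, cells were stained with trypan blue and live and dead cells were counted. Values are mean + SE.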

[2] = molecular target: Amyloid-beta precursor protein (Homo sapiens) (UniProt P05067); experiment: Inhibition of amyloid beta-40 aggregation (unknown origin) assessed as beta-turns at 150 uM after 72 hrs by CD spectra analysis (reference value: 0%); design: scale not given: the % may be the effect or the level left
Sequence of Amyloid-beta precursor protein (Homo sapiens) (P05067 whole entry): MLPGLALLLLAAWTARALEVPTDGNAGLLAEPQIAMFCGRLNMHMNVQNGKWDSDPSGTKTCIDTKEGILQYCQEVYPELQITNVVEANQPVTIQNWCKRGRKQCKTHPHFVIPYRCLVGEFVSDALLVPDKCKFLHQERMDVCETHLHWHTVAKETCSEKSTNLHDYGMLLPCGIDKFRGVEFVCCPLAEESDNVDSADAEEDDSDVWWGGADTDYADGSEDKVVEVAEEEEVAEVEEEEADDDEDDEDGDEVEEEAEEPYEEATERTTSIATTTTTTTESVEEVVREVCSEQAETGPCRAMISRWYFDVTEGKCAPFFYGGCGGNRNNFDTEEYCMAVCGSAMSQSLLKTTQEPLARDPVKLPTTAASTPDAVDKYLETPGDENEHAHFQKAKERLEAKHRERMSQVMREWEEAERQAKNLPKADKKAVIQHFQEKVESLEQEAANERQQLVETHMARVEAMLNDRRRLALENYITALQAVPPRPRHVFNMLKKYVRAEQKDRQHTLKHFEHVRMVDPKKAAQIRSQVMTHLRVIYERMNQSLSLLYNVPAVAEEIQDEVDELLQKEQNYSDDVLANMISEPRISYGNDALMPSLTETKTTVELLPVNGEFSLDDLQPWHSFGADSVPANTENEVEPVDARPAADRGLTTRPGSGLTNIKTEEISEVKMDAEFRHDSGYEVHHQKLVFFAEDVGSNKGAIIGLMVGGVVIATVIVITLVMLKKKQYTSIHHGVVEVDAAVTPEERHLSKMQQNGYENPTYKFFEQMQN

[3] = molecular target: Amyloid-beta precursor protein (Homo sapiens) (UniProt P05067); experiment: Inhibition of amyloid beta-40 aggregation (unknown origin) assessed as alpha-helix at 150 uM after 72 hrs by CD spectra analysis (reference value: 11 to 15%); design: scale not given: the % may be the effect or the level left
[4] = molecular target: Amyloid-beta precursor protein (Homo sapiens) (UniProt P05067); experiment: Inhibition of amyloid beta-40 aggregation (unknown origin) assessed as fibril length at 300 uM for 7 days at pH 7.4 by transmission electron microscopy (reference value: > 2 micrometer)
Outline: (§2)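 Aβ40 (60 µM in control) was incubated quiescently with the compound at compound:Aβ40 molar ratios of 1:5, 1:1 and 5:1, pH 7.4, 37 °C, for 7 days. Fibril width and length were then measured from transmission electron microscopy images.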

[5] = molecular target: Amyloid-beta precursor protein (Homo sapiens) (UniProt P05067); experiment: Inhibition of amyloid beta-40 aggregation (unknown origin) assessed as beta-turns at 30 uM after 72 hrs by CD spectra analysis (reference value: 0%); design: scale not given: the % may be the effect or the level left
[6] = molecular target: Amyloid-beta precursor protein (Homo sapiens) (UniProt P05067); experiment: Inhibition of amyloid beta-40 aggregation (unknown origin) assessed as extension of lag phase of Abeta40 aggregation at 100 uM by ThT fluorescence assay; design: scale not given: the % may be the effect or the level left
Outline: (§3)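 Monomer-rich Aβ40 (35 µM, supernatant after NaOH dissolution, sonication and ultracentrifugation) was incubated with 10 nM–100 µM compound in 20 mM phosphate buffer pH 7.4 (I 0.15 M), with 20 µM ThT and 0.007% NaN3, quiescent at 37 °C. Fluorescence (ex 440, em 480 nm) was read every 5 min. Lag time came from an empirical sigmoidal nonlinear-regression fit; mean ± SE of four independent experiments.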

[7] = molecular target: Amyloid-beta precursor protein (Homo sapiens) (UniProt P05067); experiment: Inhibition of amyloid beta-40 aggregation (unknown origin) assessed as unordered at 150 uM after 72 hrs by CD spectra analysis (reference value: 84 to 87%); design: scale not given: the % may be the effect or the level left
[8] = molecular target: Amyloid-beta precursor protein (Homo sapiens) (UniProt P05067); experiment: Inhibition of amyloid beta-40 aggregation (unknown origin) assessed as beta-sheet at 30 uM after 72 hrs by CD spectra analysis (reference value: 1 to 3%); design: scale not given: the % may be the effect or the level left
[9] = molecular target: Amyloid-beta precursor protein (Homo sapiens) (UniProt P05067); experiment: Inhibition of amyloid beta-40 aggregation (unknown origin) assessed as unordered at 6 uM after 72 hrs by CD spectra analysis (reference value: 84 to 87%); design: scale not given: the % may be the effect or the level left
[10] = molecular target: Amyloid-beta precursor protein (Homo sapiens) (UniProt P05067); experiment: Inhibition of amyloid beta-40 aggregation (unknown origin) assessed as beta-sheet at 6 uM after 72 hrs by CD spectra analysis (reference value: 1 to 3%); design: scale not given: the % may be the effect or the level left
[11] = Toxicity in C57BL/6 mouse primary cortical neurons assessed as reduction in cell viability at 40 to 100 uM after 48 hrs by trypan blue dye exclusion assay; format: cell-based; settings: cerebral cortex neuron
[12] = molecular target: Amyloid-beta precursor protein (Homo sapiens) (UniProt P05067); experiment: Inhibition of amyloid beta-40 aggregation (unknown origin) assessed as fibril width at 300 uM for 7 days at pH 7.4 by transmission electron microscopy (reference value: 12.3 +/- 1.2 nanometer); outline: as §2
[13] = molecular target: Amyloid-beta precursor protein (Homo sapiens) (UniProt P05067); experiment: Inhibition of amyloid beta-40 aggregation (unknown origin) assessed as alpha-helix at 30 uM after 72 hrs by CD spectra analysis (reference value: 11 to 15%); design: scale not given: the % may be the effect or the level left
[14] = molecular target: Amyloid-beta precursor protein (Homo sapiens) (UniProt P05067); experiment: Inhibition of amyloid beta-40 aggregation (unknown origin) assessed as beta-sheet at 150 uM after 72 hrs by CD spectra analysis (reference value: 1 to 3%); design: scale not given: the % may be the effect or the level left
[15] = Neuroprotective activity in C57BL/6 mouse primary cortical neurons assessed as reduction in amyloid beta-40-induced cell death at 100 uM pre-incubated with amyloid beta-40 for 6 hrs and measured after 48 hrs by trypan blue dye exclusion assay; format: functional, Cerebral cortex neuron; design: scale not given: the % may be the effect or the level left; outline: as §1
[16] = molecular target: Amyloid-beta precursor protein (Homo sapiens) (UniProt P05067); experiment: Inhibition of amyloid beta-40 aggregation (unknown origin) assessed as alpha-helix at 6 uM after 72 hrs by CD spectra analysis (reference value: 11 to 15%); design: scale not given: the % may be the effect or the level left
[17] = molecular target: Amyloid-beta precursor protein (Homo sapiens) (UniProt P05067); experiment: Inhibition of amyloid beta-40 aggregation (unknown origin) assessed as beta-turns at 6 uM after 72 hrs by CD spectra analysis (reference value: 0%); design: scale not given: the % may be the effect or the level left
[18] = molecular target: Amyloid-beta precursor protein (Homo sapiens) (UniProt P05067); experiment: Inhibition of amyloid beta-40 aggregation (unknown origin) assessed as extension of lag phase of Abeta40 aggregation by ThT fluorescence assay; outline: as §3
[19] = molecular target: Amyloid-beta precursor protein (Homo sapiens) (UniProt P05067); experiment: Inhibition of amyloid beta-40 aggregation (unknown origin) assessed as unordered at 30 uM after 72 hrs by CD spectra analysis (reference value: 84 to 87%); design: scale not given: the % may be the effect or the level left

Compound `OC[C@H]1O[C@H](O[C@H]2O[C@H](Cn3cc(COCC(COCc4cn(C[C@H]5O[C@H](O[C@H]6O[C@H](CO)[C@@H](O)[C@H](O)[C@H]6O)[C@H](O)[C@@H](O)[C@@H]5O)nn4)(COCc4cn(C[C@H]5O[C@H](O[C@H]6O[C@H](CO)[C@@H](O)[C@H](O)[C@H]6O)[C@H](O)[C@@H](O)[C@@H]5O)nn4)COCC(COCc4cn(C[C@H]5O[C@H](O[C@H]6O[C@H](CO)[C@@H](O)[C@H](O)[C@H]6O)[C@H](O)[C@@H](O)[C@@H]5O)nn4)(COCc4cn(C[C@H]5O[C@H](O[C@H]6O[C@H](CO)[C@@H](O)[C@H](O)[C@H]6O)[C@H](O)[C@@H](O)[C@@H]5O)nn4)COCc4cn(C[C@H]5O[C@H](O[C@H]6O[C@H](CO)[C@@H](O)[C@H](O)[C@H]6O)[C@H](O)[C@@H](O)[C@@H]5O)nn4)nn3)[C@@H](O)[C@H](O)[C@H]2O)[C@H](O)[C@@H](O)[C@@H]1O` has an Activity [1] of 45%, an Activity [2] of 26% and an Activity [3] of 22%. For the same compound, the Activity [4] was < 2 µm, the Activity [5] was 30% and the Activity [6] was 45%. It also gave an Activity [7] of 36%, an Activity [8] of 32% and an Activity [9] of 17%. The Activity [10] was 35%, the Activity [11] was “Non-toxic” and the Activity [12] was 8.7 nm. It also gave an Activity [13] of 20%, an Activity [14] of 16% and an Activity [15] of 59%. The Activity [16] was 21%, the Activity [17] was 27% and the inhibition [18] was “Dose-dependent effect”. The Activity [19] was 18%.
